Reference: ChEMBL document CHEMBL3997823, “New homoisoflavonoid analogues protect cells by regulating autophagy” (Bioorg Med Chem Lett, 2017)
Activity calls are given as the source filed them. No cut-off for these calls is given here.

Tests used:
H9c2 [1] = assay: Cardioprotective activity against H2O2-induced injury in rat H9C2 cells assessed as increase in cell viability preincubated for 24 hrs followed by H2O2 addition measured after 24 hrs by MTT assay
SH-SY5Y [2] = assay: Neuroprotective activity against MPP+-induced injury in human SH-SY5Y cells assessed as cell viability at 50 uM preincubated for 16 hrs followed by MPP+ addition measured after 8 hrs (reference value: 40.71 to 55.85%); type: functional; conditions: read-out: Activity
SH-SY5Y [3] = assay: Induction of autophagy in human SH-SY5Y cells transfected with GFP-LC3 at 5 uM by MDC staining-based fluorescence microscopic method; type: functional, cell-based
SH-SY5Y [4] = assay: Neuroprotective activity against MPP+-induced injury in human SH-SY5Y cells assessed as cell viability at 5 uM preincubated for 16 hrs followed by MPP+ addition measured after 8 hrs (reference value: 40.71 to 55.85%); type: functional; conditions: read-out: Activity
[5] = Cytotoxicity against human MCF7 cells assessed as inhibition of cell growth at 50 uM after 72 hrs by MTT assay relative to control; type: cell-based
H9c2 [6] = assay: Cardioprotective activity against H2O2-induced injury in […] H9C2 cells assessed as increase in cell viability preincubated for 24 hrs followed by H2O2 addition measured after 24 hrs by MTT assay; type: functional, cell-based; conditions: Rattus norvegicus
Summary of the method: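 H9c2 cardiomyocytes injured with H2O2; cell viability read-out, with diazoxide as positive control.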

[7] = Cytotoxicity against human SH-SY5Y cells assessed as inhibition of cell growth at 50 uM after 72 hrs by MTT assay relative to control; type: cell-based
SH-SY5Y [8] = assay: Induction of autophagy in human SH-SY5Y cells at 12.5 to 50 uM after 24 by MDC staining-based flow cytometric method; type: functional, cell-based
Summary of the method: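 SH-SY5Y cells were treated with compound for the indicated times, then stained with monodansylcadaverine. The MDC-positive cell ratio was measured by flow cytometry as the quantitative autophagy read-out.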

Row | SMILES | EC50 (H9c2 [1]) [µM] | viability at 50 µM (SH-SY5Y [2]) [%] | viability at 5 µM (SH-SY5Y [4]) [%] | other results
1 | COc1ccccc1Cc1coc2cc(O)cc(O)c2c1=O | 24.4 |  |  | 
2 | COc1ccccc1Cc1coc2cccc(O)c2c1=O | > 100 |  |  | 
3 | CCC(=O)Oc1cc(O)c2c(=O)c(Cc3ccc(OC)cc3)coc2c1 | > 100 |  |  | 
4 | COc1ccc(Cc2coc3cc(OCC=C(C)C)cc(O)c3c2=O)cc1 | > 100 |  |  | 
5 | COc1cc(OC)c2c(=O)c(Cc3ccc(Cl)c(Cl)c3)coc2c1 | 23.8 | 48.9 | 62.4 | Activity (SH-SY5Y [3]): Active
6 | O=c1c(Cc2ccc(C(F)(F)F)cc2)coc2cc(O)cc(O)c12 | 12.7 |  |  | 
7 | COc1ccc(Cc2coc3cc(O)ccc3c2=O)cc1 | 32.1 |  |  | 
8 | COc1cccc(Cc2coc3cc(O)cc(O)c3c2=O)c1 | > 100 |  |  | 
9 | COc1ccc(Cc2coc3cc(OC(=O)N(C)C)cc(O)c3c2=O)cc1 | 19.9 | 35.5 | 42.5 | 
10 | COc1cc(OC)c2c(=O)c(Cc3ccc(C(F)(F)F)cc3)coc2c1 | > 100 |  |  | 
11 | COc1ccc(Cc2coc3cccc(O)c3c2=O)cc1 | > 100 |  |  | 
12 | COc1ccc(Cc2coc3cc(OCCCCCl)cc(O)c3c2=O)cc1 | > 100 |  |  | 
13 | COc1ccc(Cc2coc3cc(OC)cc(OC)c3c2=O)cc1 | > 100 |  |  | 
14 | COc1cc(OC)c2c(=O)c(Cc3cccs3)coc2c1 | 74.3 | 42.2 | 37.8 | 
15 | COc1ccc(Cc2coc3cc(OCCCl)cc(O)c3c2=O)cc1 | > 100 |  |  | 
16 | COc1ccc(Cc2coc3cc(OC(C)=O)cc(O)c3c2=O)cc1 | > 100 |  |  | 
17 | COc1cc(OC)c(OC)cc1Cc1coc2cc(O)cc(O)c2c1=O |  | 48.4 | 62.1 | inhibition at 72 h, 50 µM [5]: 49.5%; EC50 (H9c2 [6]): 15.7 µM; inhibition at 72 h, 50 µM [7]: 15.3%
18 | COc1ccc(Cc2coc3cc(O)cc(O)c3c2=O)cc1OC | 12.1 | 60.9 | 60.3 | Activity (SH-SY5Y [8]): Active; Activity (SH-SY5Y [3]): Active
19 | COc1ccccc1Cc1coc2cc(O)ccc2c1=O | 12.7 | 37.5 | 38.1 | 
20 | COc1ccc(Cc2coc3cc(O)cc(O)c3c2=O)cc1 | > 100 |  |  | 
